{"source": "ChEMBL document CHEMBL4613270", "about": "“Structure-Activity Relationship Study Enables the Discovery of a Novel Berberine Analogue as the RXRα Activator to Inhibit Colon Cancer” (J Med Chem, 2020)", "system": "KM12C", "assay": "Inhibition of cell proliferation of human KM12C cells incubated for 15 hrs by MTT assay", "assay_type": "functional, cell-based", "procedure,_shortened": "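Cells plated at 1×10⁴ per well, incubated overnight at 37 °C, then exposed to a concentration series for 15 h. MTT (5 mg/mL stock) added for 4 h at 37 °C. Formazan dissolved in DMSO and absorbance read at 570 nm. IC50 derived from the dose-response curve.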", "note": "pIC50: −log10 of the molar value."}
{"compound": "COc1ccc2c(c1)CC[n+]1cc3ccccc3cc1-2", "values": [{"measurement": "pIC50", "value": 3.89}]}
{"compound": "COc1cc2c(cc1OC)-c1cc3ccc(OC)c(OC)c3c[n+]1CC2", "note": "[PALMATINE CHLORIDE]", "values": [{"measurement": "pIC50", "value": 3.41}]}
{"compound": "COc1ccc2c(c1)CC[n+]1cc3c(OC)c(OC)ccc3cc1-2", "values": [{"measurement": "pIC50", "value": 4.42}]}
{"compound": "COc1cc2c(cc1OC)-c1cc3ccccc3c[n+]1CC2", "values": [{"measurement": "pIC50", "value": "< 3.22"}]}
{"compound": "COc1ccc2cc3[n+](cc2c1)CCc1cc2c(cc1-3)OCO2", "values": [{"measurement": "pIC50", "value": 4.28}]}
{"compound": "COc1cc2cc3[n+](cc2cc1OC)CCc1cc2c(cc1-3)OCO2", "note": "[PSEUDOBERBERINE]", "values": [{"measurement": "pIC50", "value": 3.33}]}
{"compound": "COc1cc2c(cc1OC)-c1cc3c(OC)cccc3c[n+]1CC2", "values": [{"measurement": "pIC50", "value": 3.57}]}
{"compound": "c1c2c(cc3c1OCO3)-c1cc3cc4c(cc3c[n+]1CC2)OCO4", "values": [{"measurement": "pIC50", "value": 4.24}]}
{"compound": "COc1ccc2c(c1)CC[n+]1cc3cc4c(cc3cc1-2)OCO4", "values": [{"measurement": "pIC50", "value": 4.33}]}
{"compound": "COc1ccc2c(c1)CC[n+]1cc3cc(OC)c(OC)cc3cc1-2", "values": [{"measurement": "pIC50", "value": 4.08}]}
{"compound": "COc1cc2c(cc1OC)-c1cc3cc(OC)c(OC)cc3c[n+]1CC2", "values": [{"measurement": "pIC50", "value": "< 3.22"}]}
{"compound": "COc1cccc2c[n+]3c(cc12)-c1cc2c(cc1CC3)OCO2", "values": [{"measurement": "pIC50", "value": 3.93}]}
{"compound": "COc1cc2c(cc1OC)-c1cc3cccc(OC)c3c[n+]1CC2", "values": [{"measurement": "pIC50", "value": 3.78}]}
{"compound": "c1ccc2c[n+]3c(cc2c1)-c1cc2c(cc1CC3)OCO2", "values": [{"measurement": "pIC50", "value": 4.10}]}
